In brackets after ≈: the same amount, converted by molar mass. Activity calls are given as the source filed them. The rule behind the calls is not given here.
Experiments:
[1] = Induction of cell death in multidrug resistant human A549RT-eto cells assessed as cell survival at 20 ug/ml incubated for 24 hrs in presence of pan-caspase inhibitor Z-VAD by MTT assay (reference value: 30%); format: functional; conditions: read-out: Survival
Outline: (§1)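 Etoposide-resistant A549RT-eto cells exposed for 24 h to XanX 20 µg/ml, pan-caspase inhibitor Z-VAD 20 µM, or both combined. Morphology inspected by light microscope. Viability read by MTT assay as percentage relative to control. Values are the mean of at least three experiments.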

Homo sapiens [2] = species on record: Homo sapiens; experiment: Induction of autophagy in multidrug resistant human A549RT-eto cells assessed as reduction in mTOR phosphorylation at 7.5 to 20 ug/ml incubated for 12 hrs by immunoblot
Homo sapiens [3] = species on record: Homo sapiens; experiment: Reduction in HDAC4 protein expression in multidrug resistant human A549RT-eto cells at 20 ug/ml incubated for 24 hrs by immunoblot; format: functional
Outline: (§2)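 A549 and A549RT-eto cells treated with 20 µg/ml for 24 h; lysates resolved on 8% SDS-PAGE; immunoblot for HDAC4, P-gp and PARP cleavage.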

Homo sapiens [4] = species on record: Homo sapiens; experiment: Induction of autophagy in multidrug resistant human A549RT-eto cells assessed as increase in LC3-I to LC3-II conversion at 20 ug/ml incubated for 24 hrs by immunoblot; format: functional
Homo sapiens [5] = species on record: Homo sapiens; experiment: Induction of apoptosis in multidrug resistant human A549RT-eto cells assessed as reduction in pro-caspse-8 protein expression at 10 to 20 ug/ml incubated for 12 hrs by Western blot method; format: functional
Outline: (§3)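 A549RT-eto cells treated at 10 and 20 µg/ml, lysed at 12 h; lysates resolved on 12% SDS-PAGE; immunoblot for pro-caspase 8 and PARP cleavage.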

Homo sapiens [6] = species on record: Homo sapiens; experiment: Induction of cell death in multidrug resistant human A549RT-eto cells incubated for 72 hrs by MTT assay; format: functional
Outline: (§4)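 Parental A549 and etoposide-resistant A549RT-eto cells exposed 72 h to two-fold serial dilutions, 25 to 1.56 µg/ml; viability by MTT; IC50 derived from dose-response; mean of triplicates with standard deviation.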

Homo sapiens [7] = species on record: Homo sapiens; experiment: Induction of autophagy in multidrug resistant human A549RT-eto cells assessed as increase in LC3-I to LC3-II conversion at 20 ug/ml incubated for 24 hrs in presence of HDAC4 siRNA by immunoblot; format: functional
Outline: (§5)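 A549RT-eto cells transfected with control or HDAC4 siRNA (100 nM), then 20 µg/ml for 24 h; MTT viability, mean of three experiments; lysates on 12% SDS-PAGE immunoblotted for HDAC4, beclin-1 and LC3-I cleavage.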

Homo sapiens [8] = species on record: Homo sapiens; experiment: Induction of apoptosis in multidrug resistant human A549RT-eto cells assessed as increase in PARP cleavage at 20 ug/ml incubated for 24 hrs in presence of pan-caspase inhibitor Z-VAD by Western blot method; format: functional
Outline: (§6)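 A549RT-eto cells given 20 µg/ml alone, Z-VAD (20 µM) alone, or both for 24 h; MTT viability, mean of at least three experiments; lysates on 12% SDS-PAGE immunoblotted for cleaved PARP, beclin-1, LC3B and Atg5.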

Homo sapiens [9] = species on record: Homo sapiens; experiment: Induction of autophagy in multidrug resistant human A549RT-eto cells assessed as increase in beclin-1 protein level at 20 ug/ml incubated for 24 hrs by immunoblot; format: functional
Homo sapiens [10] = species on record: Homo sapiens; experiment: Induction of apoptosis in multidrug resistant human A549RT-eto cells assessed as increase in PARP cleavage at 10 to 20 ug/ml incubated for 12 hrs by Western blot method; format: functional; outline: as §3
Homo sapiens [11] = species on record: Homo sapiens; experiment: Induction of cell death in multidrug resistant human A549RT-eto cells incubated for 72 hrs by light microscopy; format: functional
Outline: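 A549RT-eto cells given 0, 1.56, 3.13, 6.25, 12.5 or 25 µg/ml for 72 h; morphology and viability judged under light microscope.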

Homo sapiens [12] = species on record: Homo sapiens; experiment: Cytotoxicity in multidrug resistant human A549RT-eto cells assessed as reduction in cell survival at; format: functional, cell-based
[13] = Induction of cell death in multidrug resistant human A549RT-eto cells assessed as cell survival at 20 ug/ml incubated for 24 hrs in absence of pan-caspase inhibitor Z-VAD by MTT assay; format: functional; conditions: read-out: Survival; outline: as §1
Homo sapiens [14] = species on record: Homo sapiens; experiment: Induction of autophagy in multidrug resistant human A549RT-eto cells assessed as increase in LC3-I to LC3-II conversion at 7.5 to 20 ug/ml incubated for 12 hrs by immunoblot
[15] = Induction of cell death in multidrug resistant human A549RT-eto cells assessed as cell survival at 20 ug/ml incubated for 24 hrs in absence of pan-caspase inhibitor Z-VAD by light microscopy; format: functional; conditions: read-out: Survival; outline: as §1
Homo sapiens [16] = species on record: Homo sapiens; experiment: Induction of autophagy in multidrug resistant human A549RT-eto cells assessed as increase in beclin-1 protein level at 20 ug/ml incubated for 24 hrs in presence of pan-caspase inhibitor Z-VAD by immunoblot; format: functional; outline: as §6
Homo sapiens [17] = species on record: Homo sapiens; experiment: Induction of autophagy in multidrug resistant human A549RT-eto cells assessed as increase in vacuoles formation at 7.5 to 20 ug/ml by light microscopy
Homo sapiens [18] = species on record: Homo sapiens; experiment: Induction of apoptosis in multidrug resistant human A549RT-eto cells assessed as increase in PARP cleavage at 20 ug/ml incubated for 24 hrs in presence of HDAC4 siRNA by Western blot method; format: functional
Homo sapiens [19] = species on record: Homo sapiens; experiment: Induction of cell death in multidrug resistant human A549RT-eto cells at 20 ug/ml incubated for 24 hrs in presence of beclin-1 siRNA by MTT assay; format: functional
Outline: (§7)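 A549RT-eto cells transfected with control or beclin-1 siRNA (100 nM), then given 0 or 20 µg/ml for 24 h; viability by light microscopy and MTT as percent relative viability, mean of three experiments; lysates on 12% SDS-PAGE immunoblotted for PARP cleavage, beclin-1 and LC3.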

[20] = Cytotoxicity in multidrug resistant human A549RT-eto cells incubated for 72 hrs by MTT assay; format: functional, cell-based; outline: as §4
Homo sapiens [21] = species on record: Homo sapiens; experiment: Induction of autophagy in multidrug resistant human A549RT-eto cells assessed as increase in LC3-I to LC3-II conversion at 20 ug/ml incubated for 24 hrs in presence of beclin-1 siRNA by immunoblot; format: functional; outline: as §7
[22] = Induction of cell death in multidrug resistant human A549RT-eto cells at 20 ug/ml incubated for 24 hrs by MTT assay; format: functional
Homo sapiens [23] = species on record: Homo sapiens; experiment: Reduction in P-gp protein expression in multidrug resistant human A549RT-eto cells at 20 ug/ml incubated for 24 hrs by immunoblot; format: functional; outline: as §2
Homo sapiens [24] = species on record: Homo sapiens; experiment: Induction of apoptosis in multidrug resistant human A549RT-eto cells assessed as increase in PARP cleavage at 20 ug/ml incubated for 24 hrs in presence of beclin-1 siRNA by Western blot method; format: functional; outline: as §7
Homo sapiens [25] = species on record: Homo sapiens; experiment: Induction of autophagy in multidrug resistant human A549RT-eto cells assessed as increase in beclin-1 protein level at 7.5 to 20 ug/ml incubated for 12 hrs by immunoblot
Homo sapiens [26] = species on record: Homo sapiens; experiment: Induction of apoptosis in multidrug resistant human A549RT-eto cells assessed as reduction in pro-caspse-9 protein expression at 10 to 20 ug/ml incubated for 12 hrs by Western blot method; format: functional
Homo sapiens [27] = species on record: Homo sapiens; experiment: Induction of autophagy in multidrug resistant human A549RT-eto cells assessed as increase in beclin-1 protein level at 20 ug/ml incubated for 24 hrs in presence of HDAC4 siRNA by immunoblot; format: functional; outline: as §5
Homo sapiens [28] = species on record: Homo sapiens; experiment: Induction of autophagy in multidrug resistant human A549RT-eto cells assessed as increase in GFP-LC3-II puncta at 7.5 to 20 ug/ml incubated for 24 hrs by fluorescence microscopy; format: functional
Homo sapiens [29] = species on record: Homo sapiens; experiment: Induction of autophagy in multidrug resistant human A549RT-eto cells assessed as increase in LC3-I to LC3-II conversion at 20 ug/ml incubated for 24 hrs in presence of pan-caspase inhibitor Z-VAD by immunoblot; format: functional; outline: as §6
[30] = Induction of cell death in multidrug resistant human A549RT-eto cells assessed as cell survival at 20 ug/ml incubated for 24 hrs in presence of pan-caspase inhibitor Z-VAD by light microscopy (reference value: 30%); format: functional; conditions: read-out: Survival; outline: as §1
Homo sapiens [31] = species on record: Homo sapiens; experiment: Cytotoxicity in multidrug resistant human A549RT-eto cells assessed as reduction in cell survival at 20 ug/ml incubated for 24 hrs by MTT assay; format: functional, cell-based
Outline: (§8)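 A549RT-eto cells held at fixed 20 µg/ml and sampled at several exposure times (0, 6, 12, 24 h); survival scored.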

Homo sapiens [32] = species on record: Homo sapiens; experiment: Cytotoxicity in multidrug resistant human A549RT-eto cells assessed as reduction in cell survival at 20 ug/ml incubated for 12 hrs by MTT assay; format: functional, cell-based; outline: as §8
A549 = experiment: Cytotoxicity in human A549 cells incubated for 72 hrs by MTT assay; format: functional, cell-based; conditions: A549, 72 h; outline: as §4
Homo sapiens [33] = species on record: Homo sapiens; experiment: Induction of cell death in multidrug resistant human A549RT-eto cells at 20 ug/ml incubated for 24 hrs in presence of beclin-1 siRNA by light microscopy; format: functional; outline: as §7
[34] = Induction of cell death in multidrug resistant human A549RT-eto cells at 20 ug/ml incubated for 24 hrs in presence of HDAC4 siRNA by MTT assay; format: functional
Outline: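 A549RT-eto cells transfected with control or HDAC4 siRNA (100 nM), then exposed to XanX 20 µg/ml for 24 h. Morphology checked by light microscope. Viability by MTT assay as percentage relative viability, mean of three experiments.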

## CC(C)=CCc1c2c(c3oc4c(O)c(O)ccc4c(=O)c3c1O)C(C)(C)C(C)O2 (stereo not given)
[1]
  viability at 20 µg/mL: 85%
Homo sapiens [2]
  Activity: Active
Homo sapiens [3]
  Activity: Active
Homo sapiens [4]
  Activity: Active
Homo sapiens [5]
  Activity: Active
Homo sapiens [6]
  Activity: Dose-dependent effect
Homo sapiens [7]
  Activity: Active
Homo sapiens [8]
  Activity: inactive
Homo sapiens [9]
  Activity: Active
Homo sapiens [10]
  Activity: Active
Homo sapiens [11]
  Activity: Dose-dependent effect
Homo sapiens [12]
  Activity: inactive
[13]
  viability at 20 µg/mL: 30%
Homo sapiens [14]
  Activity: Active
[15]
  viability at 20 µg/mL: 30%
Homo sapiens [16]
  Activity: Active
Homo sapiens [17]
  Activity: Active
Homo sapiens [18]
  Activity: Active
Homo sapiens [19]
  Activity: inactive
[20]
  IC50: 4.65 mg/L (≈ 11.7 µM)
Homo sapiens [21]
  Activity: inactive
[22]
  Activity: 60%
Homo sapiens [23]
  Activity: Active
Homo sapiens [24]
  Activity: Active
Homo sapiens [25]
  Activity: Active
Homo sapiens [26]
  Activity: Active
Homo sapiens [27]
  Activity: Active
Homo sapiens [28]
  Activity: Active
Homo sapiens [29]
  Activity: Active
[30]
  viability at 20 µg/mL: 85%
Homo sapiens [31]
  Activity: Active
Homo sapiens [32]
  Activity: inactive
A549
  IC50: 2.56 mg/L (≈ 6.46 µM)
Homo sapiens [33]
  Activity: inactive
[34]
  Activity: 80%
